The text below walks through data of ChEMBL document CHEMBL1671826, “Effect of Inhibiting Histone Deacetylase with Short-Chain Carboxylic Acids and Their Hydroxamic Acid Analogs on Vertebrate Development and Neuronal Chromatin” (ACS Med Chem Lett, 2011).

The source made the active and inactive calls. No cut-off for these calls is given here. Some results are limits rather than exact numbers.

The target in data set [1] is Histone deacetylase 5 (Homo sapiens, UniProt Q9UQL6). As to the kind of experiment: Inhibition of human recombinant HDAC5. The gist of the method: (§1)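 Recombinant HDAC isoforms incubated with acetyl-lysine tripeptide–AMC substrate (mimics histone H4 K12), or trifluoroacetyl-lysine-AMC for class IIa enzymes, each substrate at its Km; trypsin cleavage of deacetylated product releases fluorescent AMC. IC50 from two experiments in duplicate, mean ± SD.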

Data set [2] has as its target Histone deacetylase 4 (Homo sapiens, UniProt P56524). Briefly: Inhibition of human recombinant HDAC4. The gist of the method:
as §1

In data set [3] the target is T1, Histone deacetylase 7 (Homo sapiens, UniProt Q8WUI4).
T1 sequence (Q8WUI4 whole entry): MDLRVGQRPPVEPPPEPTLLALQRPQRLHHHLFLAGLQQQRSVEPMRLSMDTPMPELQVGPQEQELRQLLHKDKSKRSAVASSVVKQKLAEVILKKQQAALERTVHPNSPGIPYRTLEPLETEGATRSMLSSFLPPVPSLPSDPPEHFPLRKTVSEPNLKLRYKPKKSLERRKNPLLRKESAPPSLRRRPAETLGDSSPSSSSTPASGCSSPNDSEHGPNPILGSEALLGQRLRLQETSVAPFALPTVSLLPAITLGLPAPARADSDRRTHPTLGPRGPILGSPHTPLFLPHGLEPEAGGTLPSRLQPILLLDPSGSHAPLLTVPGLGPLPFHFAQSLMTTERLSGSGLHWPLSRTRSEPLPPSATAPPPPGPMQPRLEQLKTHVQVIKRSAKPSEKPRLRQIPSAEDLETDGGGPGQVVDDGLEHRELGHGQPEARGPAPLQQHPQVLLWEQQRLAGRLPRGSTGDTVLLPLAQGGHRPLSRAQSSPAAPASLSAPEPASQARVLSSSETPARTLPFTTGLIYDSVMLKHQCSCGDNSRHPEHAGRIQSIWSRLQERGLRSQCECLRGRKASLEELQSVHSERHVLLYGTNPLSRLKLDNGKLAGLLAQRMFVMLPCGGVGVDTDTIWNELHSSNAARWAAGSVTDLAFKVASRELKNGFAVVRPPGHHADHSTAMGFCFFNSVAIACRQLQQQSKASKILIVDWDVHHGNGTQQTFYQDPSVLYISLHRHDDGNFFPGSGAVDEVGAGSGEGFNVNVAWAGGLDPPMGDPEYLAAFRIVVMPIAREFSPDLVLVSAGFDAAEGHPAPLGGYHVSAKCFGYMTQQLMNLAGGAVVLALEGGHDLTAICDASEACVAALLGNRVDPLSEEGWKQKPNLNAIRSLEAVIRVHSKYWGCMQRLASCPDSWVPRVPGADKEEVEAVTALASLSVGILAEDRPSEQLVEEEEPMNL
Briefly: Inhibition of human recombinant HDAC7.

For data set [4], the species on record is Xenopus laevis. As to the kind of experiment: Induction of developmental deffects in frog embryos assessed as loss of anterior structures at 2 mM after 18 hrs. It counts as organism-based. To be noted: in vivo, 2000 µM. The essentials:
(§2)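 Xenopus laevis embryos exposed in the whole-organism development assay at 2 mM and scored morphologically for loss of anterior structures, shortened anterior–posterior axis, and heart looping and pigment defects; compared with untreated embryos.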

The species entered for data set [5] is Xenopus laevis. As to the kind of experiment: Induction of developmental deffects in frog embryos assessed as shortening of anterior-posterior axis at 2 mM after 18 hrs. As to conditions: in vivo, 2000 µM. It counts as organism-based. The gist of the method:
as §2

For data set [6], the target named is Histone deacetylase 3 (Homo sapiens, UniProt O15379). As to the kind of experiment: Inhibition of human recombinant HDAC3. The gist of the method: as §1
For data set [7], the target named is Histone deacetylase 2 (Homo sapiens, UniProt Q92769). As to the kind of experiment: Inhibition of human recombinant HDAC2. The gist of the method: as §1
Data set [8] addresses Histone deacetylase 1 (Homo sapiens, UniProt Q13547). Briefly: Inhibition of human recombinant HDAC1. The essentials:
as §1

For data set [9], the species on record is Xenopus laevis. As to the kind of experiment: Induction of tubulin acetylation in frog embryos at 2 mM after 18 hrs Western blotting. The gist of the method:
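Frog embryos treated from stage 18 (end of neurulation) through tailbud stages (32) for 18 h at the indicated concentrations; acetylated tubulin detected by Western blot.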
A general note: A western blot detects proteins with antibodies after separation by electrophoresis.

The species named for data set [10] is Xenopus laevis. As to the kind of experiment: Induction of developmental deffects in frog embryos assessed as heart looping and pigment deffects at 2 mM after 18 hrs. To be noted: in vivo, 2000 µM. The class given is organism-based. The essentials: as §2
Data set [11] addresses T2, Protein deacetylase HDAC6 (Homo sapiens, UniProt Q9UBN7).
T2 sequence (Q9UBN7 whole entry): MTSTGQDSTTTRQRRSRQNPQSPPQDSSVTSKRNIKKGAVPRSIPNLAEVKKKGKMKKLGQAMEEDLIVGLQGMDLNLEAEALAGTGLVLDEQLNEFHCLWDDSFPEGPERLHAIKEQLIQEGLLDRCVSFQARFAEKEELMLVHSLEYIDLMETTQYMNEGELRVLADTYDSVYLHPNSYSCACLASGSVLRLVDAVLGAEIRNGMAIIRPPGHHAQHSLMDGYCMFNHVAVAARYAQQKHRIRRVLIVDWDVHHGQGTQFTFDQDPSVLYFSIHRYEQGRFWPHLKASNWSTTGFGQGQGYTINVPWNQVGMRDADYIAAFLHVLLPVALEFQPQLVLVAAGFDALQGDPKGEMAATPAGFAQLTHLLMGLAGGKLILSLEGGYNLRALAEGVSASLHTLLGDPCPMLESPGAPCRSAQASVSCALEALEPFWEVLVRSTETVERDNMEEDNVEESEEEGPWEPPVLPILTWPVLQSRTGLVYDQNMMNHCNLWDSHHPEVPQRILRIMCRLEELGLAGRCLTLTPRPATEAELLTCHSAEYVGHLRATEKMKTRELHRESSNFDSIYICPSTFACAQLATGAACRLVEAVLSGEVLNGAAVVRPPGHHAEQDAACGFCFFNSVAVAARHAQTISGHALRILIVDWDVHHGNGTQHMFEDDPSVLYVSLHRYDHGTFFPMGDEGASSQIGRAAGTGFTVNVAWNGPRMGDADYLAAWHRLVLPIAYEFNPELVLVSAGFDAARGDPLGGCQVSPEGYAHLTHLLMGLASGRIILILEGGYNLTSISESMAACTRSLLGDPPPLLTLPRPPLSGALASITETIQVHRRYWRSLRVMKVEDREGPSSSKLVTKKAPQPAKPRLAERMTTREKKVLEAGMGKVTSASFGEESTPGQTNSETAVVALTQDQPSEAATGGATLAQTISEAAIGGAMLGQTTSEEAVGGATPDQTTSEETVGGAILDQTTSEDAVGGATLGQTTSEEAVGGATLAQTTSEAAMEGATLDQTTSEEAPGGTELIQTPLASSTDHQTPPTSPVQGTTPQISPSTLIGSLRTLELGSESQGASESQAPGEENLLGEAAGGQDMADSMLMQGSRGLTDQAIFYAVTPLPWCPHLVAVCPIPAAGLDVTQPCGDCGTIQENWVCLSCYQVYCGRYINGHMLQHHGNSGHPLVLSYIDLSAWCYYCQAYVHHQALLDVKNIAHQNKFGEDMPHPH
Briefly: Inhibition of human recombinant HDAC6. The gist of the method:
as §1

The species named for data set [12] is Xenopus laevis. As to the kind of experiment: Induction of histone H3 acetylation in frog embryos at 2 mM after 2 hrs Western blotting. The gist of the method: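 Frog embryos treated from completion of neurulation (stage 18) into tailbud stages for 2 h at the indicated concentrations; histone acetylation read by Western blot.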

Chain of Histone deacetylase 5 (Q9UQL6 whole entry, canonical isoform): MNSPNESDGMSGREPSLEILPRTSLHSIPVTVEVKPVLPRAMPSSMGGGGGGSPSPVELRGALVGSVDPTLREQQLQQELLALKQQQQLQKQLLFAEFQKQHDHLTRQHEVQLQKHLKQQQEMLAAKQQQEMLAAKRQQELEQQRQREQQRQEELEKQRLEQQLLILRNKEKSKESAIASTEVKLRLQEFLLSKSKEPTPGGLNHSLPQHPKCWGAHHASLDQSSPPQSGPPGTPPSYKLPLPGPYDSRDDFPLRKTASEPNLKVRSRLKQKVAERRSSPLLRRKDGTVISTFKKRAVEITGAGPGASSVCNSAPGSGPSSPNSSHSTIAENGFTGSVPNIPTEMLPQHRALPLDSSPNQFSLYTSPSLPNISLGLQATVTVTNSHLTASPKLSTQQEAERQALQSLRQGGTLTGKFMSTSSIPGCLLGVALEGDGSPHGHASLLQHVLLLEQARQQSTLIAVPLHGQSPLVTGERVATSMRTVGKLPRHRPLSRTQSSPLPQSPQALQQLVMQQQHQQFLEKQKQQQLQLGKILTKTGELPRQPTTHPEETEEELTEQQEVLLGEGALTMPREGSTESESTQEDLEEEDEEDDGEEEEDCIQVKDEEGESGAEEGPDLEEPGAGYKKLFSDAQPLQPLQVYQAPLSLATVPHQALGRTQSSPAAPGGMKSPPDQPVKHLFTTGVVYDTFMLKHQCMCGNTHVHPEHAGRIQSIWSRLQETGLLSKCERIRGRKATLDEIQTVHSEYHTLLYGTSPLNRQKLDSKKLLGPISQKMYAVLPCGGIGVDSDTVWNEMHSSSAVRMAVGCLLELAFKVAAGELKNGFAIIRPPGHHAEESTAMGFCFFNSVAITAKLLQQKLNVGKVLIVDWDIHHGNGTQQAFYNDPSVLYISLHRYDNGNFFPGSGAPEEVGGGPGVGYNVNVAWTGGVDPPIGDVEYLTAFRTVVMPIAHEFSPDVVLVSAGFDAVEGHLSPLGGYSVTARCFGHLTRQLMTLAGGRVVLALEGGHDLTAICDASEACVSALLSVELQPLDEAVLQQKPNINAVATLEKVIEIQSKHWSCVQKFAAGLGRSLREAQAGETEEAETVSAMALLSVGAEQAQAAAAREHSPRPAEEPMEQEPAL
Chain of Histone deacetylase 4 (P56524 whole entry): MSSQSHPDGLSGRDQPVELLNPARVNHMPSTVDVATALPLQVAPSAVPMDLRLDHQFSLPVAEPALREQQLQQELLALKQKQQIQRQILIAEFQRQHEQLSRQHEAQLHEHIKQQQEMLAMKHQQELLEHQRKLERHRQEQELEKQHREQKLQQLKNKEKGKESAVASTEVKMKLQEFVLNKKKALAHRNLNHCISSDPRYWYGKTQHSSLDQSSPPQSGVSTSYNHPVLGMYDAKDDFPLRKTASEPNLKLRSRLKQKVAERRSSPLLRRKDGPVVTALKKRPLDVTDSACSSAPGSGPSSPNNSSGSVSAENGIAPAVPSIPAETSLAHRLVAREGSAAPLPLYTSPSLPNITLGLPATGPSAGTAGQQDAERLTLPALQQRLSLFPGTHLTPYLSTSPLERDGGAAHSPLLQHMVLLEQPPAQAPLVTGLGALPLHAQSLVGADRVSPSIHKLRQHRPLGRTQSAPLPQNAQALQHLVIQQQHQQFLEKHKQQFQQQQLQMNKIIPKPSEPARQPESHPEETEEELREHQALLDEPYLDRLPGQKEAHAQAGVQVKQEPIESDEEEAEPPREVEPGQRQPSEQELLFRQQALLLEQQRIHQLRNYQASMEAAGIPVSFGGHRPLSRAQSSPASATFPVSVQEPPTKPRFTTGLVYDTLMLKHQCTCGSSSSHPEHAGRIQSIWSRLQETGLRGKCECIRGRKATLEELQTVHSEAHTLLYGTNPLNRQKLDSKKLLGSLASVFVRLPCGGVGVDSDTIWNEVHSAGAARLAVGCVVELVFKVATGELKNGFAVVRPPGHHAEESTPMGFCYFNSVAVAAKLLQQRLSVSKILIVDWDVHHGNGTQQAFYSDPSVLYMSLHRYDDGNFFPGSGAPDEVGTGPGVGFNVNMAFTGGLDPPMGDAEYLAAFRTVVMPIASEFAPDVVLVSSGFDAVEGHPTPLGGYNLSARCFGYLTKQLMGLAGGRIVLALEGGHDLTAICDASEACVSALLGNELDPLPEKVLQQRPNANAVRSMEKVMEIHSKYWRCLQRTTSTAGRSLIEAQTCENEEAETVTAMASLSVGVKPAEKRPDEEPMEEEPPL
Chain of Histone deacetylase 2 (Q92769 whole entry): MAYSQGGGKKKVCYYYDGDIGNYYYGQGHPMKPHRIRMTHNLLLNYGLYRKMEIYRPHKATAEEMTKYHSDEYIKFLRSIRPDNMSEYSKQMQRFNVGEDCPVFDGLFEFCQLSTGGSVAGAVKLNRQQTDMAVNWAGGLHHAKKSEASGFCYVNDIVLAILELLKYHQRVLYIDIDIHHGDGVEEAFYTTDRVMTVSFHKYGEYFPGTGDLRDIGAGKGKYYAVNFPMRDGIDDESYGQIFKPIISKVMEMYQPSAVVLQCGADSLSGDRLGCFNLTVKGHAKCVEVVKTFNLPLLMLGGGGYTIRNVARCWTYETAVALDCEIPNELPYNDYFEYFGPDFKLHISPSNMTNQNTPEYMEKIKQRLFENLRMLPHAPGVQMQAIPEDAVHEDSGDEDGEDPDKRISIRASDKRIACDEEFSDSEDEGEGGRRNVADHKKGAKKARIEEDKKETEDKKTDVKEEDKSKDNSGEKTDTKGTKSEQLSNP
Chain of Histone deacetylase 1 (Q13547 whole entry): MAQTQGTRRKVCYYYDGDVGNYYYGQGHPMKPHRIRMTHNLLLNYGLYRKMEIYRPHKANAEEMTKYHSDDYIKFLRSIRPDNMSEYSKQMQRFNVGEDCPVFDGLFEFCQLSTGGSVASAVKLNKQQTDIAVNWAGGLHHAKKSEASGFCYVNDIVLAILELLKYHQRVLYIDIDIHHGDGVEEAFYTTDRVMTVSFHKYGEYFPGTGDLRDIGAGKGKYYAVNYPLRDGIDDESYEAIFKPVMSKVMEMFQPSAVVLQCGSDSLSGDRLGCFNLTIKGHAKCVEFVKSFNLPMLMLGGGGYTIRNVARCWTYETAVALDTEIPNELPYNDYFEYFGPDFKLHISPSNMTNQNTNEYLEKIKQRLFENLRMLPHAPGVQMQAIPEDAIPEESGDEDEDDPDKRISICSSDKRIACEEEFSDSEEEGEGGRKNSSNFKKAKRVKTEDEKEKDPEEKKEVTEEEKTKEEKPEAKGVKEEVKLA
Chain of Histone deacetylase 3 (O15379 whole entry): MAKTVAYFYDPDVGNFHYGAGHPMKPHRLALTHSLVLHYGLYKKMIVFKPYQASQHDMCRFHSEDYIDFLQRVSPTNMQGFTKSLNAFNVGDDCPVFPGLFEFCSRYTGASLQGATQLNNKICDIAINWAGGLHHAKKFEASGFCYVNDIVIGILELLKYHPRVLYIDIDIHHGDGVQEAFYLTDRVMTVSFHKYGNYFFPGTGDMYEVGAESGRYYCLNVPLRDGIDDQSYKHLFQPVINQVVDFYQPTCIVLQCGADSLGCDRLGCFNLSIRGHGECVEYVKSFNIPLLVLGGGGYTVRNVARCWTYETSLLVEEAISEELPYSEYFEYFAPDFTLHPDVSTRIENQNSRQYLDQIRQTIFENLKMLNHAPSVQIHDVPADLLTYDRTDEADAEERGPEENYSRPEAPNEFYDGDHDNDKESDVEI

One may read the IC50 as the concentration needed to halve the response being measured. In the case of `O=C(O)CCCc1ccccc1`, the IC50 in data set [1], in data set [2] and in [3] was greater than 2000 µM in each case.
On to `CCCC(CCC)C(=O)NO` [VALPROPYLHYDROXAMIC ACID], for which the Activity entry in data set [4], in data set [5] and in [10] was “Non-toxic” in each case. The IC50 in [1] stood at 37 µM; in data set [2], 170 µM; in data set [6] it was 340 µM; in data set [7] it was 680 µM; in [8] it was 560 µM; in data set [11] it was 16 µM. Also, the result in [9] was Active. The outcome in data set [12] was inactive.
